In ChEMBL document CHEMBL4376814, “Novel cyclin-dependent kinase 9 (CDK9) inhibitor with suppression of cancer stemness activity against non-small-cell lung cancer” (Eur J Med Chem, 2019):
Active and inactive are the calls of the source. The calls are words filed in the database; no cut-off is given here.

Key:
A549 [1] = test: Antiproliferative activity against human A549 cells assessed as inhibition of cell viability after 72 hrs by CCK-8 assay; assay type: functional, cell-based; conditions: A549, 72 h
How it was run: (§1)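 Cells kept at 37 °C, 5% CO2 in DMEM or RPMI-1640 with 10% FBS and 1% penicillin/streptomycin, then seeded at 3000 cells/well (adherent) or 10,000 cells/well (suspension). Exposed to a range of concentrations for 72 h. CCK-8 added for 1-4 h before reading A450. […] Three independent experiments.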

HCC827 = test: Antiproliferative activity against human HCC827 cells assessed as inhibition of cell viability after 72 hrs by CCK-8 assay; assay type: functional, cell-based; conditions: HCC827, 72 h; how it was run: as §1
A549 [2] = test: Induction of apoptosis in human A549 cells assessed as necrotic cells at 1 uM after 48 hrs by AnnexinV-FITC/PI staining-based flow cytometric analysis (reference value: 0.664%); assay type: functional
A549 [3] = test: Induction of apoptosis in human A549 cells assessed as late apoptotic cells at 0.25 uM after 48 hrs by AnnexinV-FITC/PI staining-based flow cytometric analysis (reference value: 7.66%); assay type: functional
NCI-H1299 [4] = test: Induction of apoptosis in human H1299 cells assessed as late apoptotic cells at 1 uM after 48 hrs by AnnexinV-FITC/PI staining-based flow cytometric analysis (reference value: 1.77%); assay type: functional
A549 [5] = test: Induction of apoptosis in human A549 cells assessed as increase in Bim protein expression at 0.25 to 1 uM after 24 hrs by Western blot analysis; assay type: functional, cell-based
How it was run: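 A549 or H1299 cells exposed to the indicated concentrations for 24 h. Protein extracts then immunoblotted for apoptosis-pathway proteins (Bcl2, Bim, cleaved caspase 3).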

A549 [6] = test: Down regulation of CDK9 expression in human A549 cells at 0.25 to 1 uM after 24 hrs by Western blot analysis; assay type: functional, cell-based
How it was run: (§2)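 A549 and H1299 cells treated for 24 h with serial dilutions alongside a DMSO control. Protein extracts resolved and immunoblotted.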

NCI-H1299 [7] = test: Downregulation of cyclin T1 expression in human H1299 cells at 0.25 to 1 uM after 24 hrs by Western blot analysis; assay type: functional, cell-based; how it was run: as §2
A549 [8] = test: Inhibition of tumorsphere formation in human A549 cells assessed as reduction in side population ratio by PI/Hoechst 33342 staining based flow cytometry; assay type: functional, cell-based
NCI-H1299 [9] = test: Downregulation of NANOG in human H1299 cells at 0.25 to 1 uM by Western blot analysis; assay type: functional, cell-based
Homo sapiens = organism: Homo sapiens; test: Inhibition of recombinant human BrSK2 […] mutant (2 to end residues) at 1 uM using KKLNRTLSFAEPG as substrate measured after 40 mins in presence of [gamma33P]ATP by scintillation counting method relative to control
[10] = target: Mitogen-activated protein kinase kinase kinase 10 (Homo sapiens) (UniProt Q02779); test: Inhibition of recombinant human MLK2 (1 to 449 residues) at 1 uM using myelin basic protein as substrate measured after 40 mins in presence of [gamma33P]ATP by scintillation counting method relative to control
[11] = target: Myosin-IIIb (Homo sapiens) (UniProt Q8WXR4); test: Inhibition of recombinant human MYO3B (1 to 326 residues) at 1 uM using RLGRDKYKTLRQIRQ as substrate measured after 40 mins in presence of [gamma33P]ATP by scintillation counting method relative to control
[12] = target: Calcium/calmodulin-dependent protein kinase type II subunit gamma (Homo sapiens) (UniProt Q13555); test: Inhibition of recombinant full-length human CaMK2gamma (1 to 330 residues) at 1 uM using calmodulin as substrate measured after 40 mins in presence of [gamma33P]ATP by scintillation counting method relative to control
[13] = target: Platelet-derived growth factor receptor alpha (Homo sapiens) (UniProt P16234); test: Inhibition of recombinant human PDGFRalpha (550 to end residues) at 1 uM using poly[Glu:Tyr] (4:1) as substrate measured after 40 mins in presence of [gamma33P]ATP by scintillation counting method relative to control
[14] = system: Mast/stem cell growth factor receptor Kit (Homo sapiens), P10721 [V654A]; test: Inhibition of recombinant human cKit (544 to end residues) V654A mutant at 1 uM using GGMEDIYFEFMGGKKK as substrate measured after 40 mins in presence of [gamma33P]ATP by scintillation counting method relative to control
How it was run: (§3)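 Single-point inhibition at 1 µM was measured in the Eurofins KinaseProfiler panel. Values are the mean of two independent experiments.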

[15] = target: Protein-tyrosine kinase 2-beta (Homo sapiens) (UniProt Q14289); test: Inhibition of recombinant full-length human Pyk2 at 1 uM using poly(Glu, Tyr) 4:1 as substrate measured after 40 mins in presence of [gamma33P]ATP by scintillation counting method relative to control
[16] = target: Rho-associated protein kinase 1 (Homo sapiens) (UniProt Q13464); test: Inhibition of recombinant human ROCK1 (17 to 535 residues) at 1 uM using KEAKEKRQEQIAKR as substrate incubated for 40 mins in presence of [gamma-33P]ATP by radiometric assay relative to control; how it was run: as §3
[17] = target: Homeodomain-interacting protein kinase 3 (Homo sapiens) (UniProt Q9H422); test: Inhibition of recombinant human HIPK3 (161 to 562 residues) at 1 uM using myelin basic protein as substrate measured after 40 mins in presence of [gamma33P]ATP by scintillation counting method relative to control
[18] = system: SNF-related serine/threonine-protein kinase (Homo sapiens), Q9NRH2 [UNDEFINED MUTATION]; test: Inhibition of human SNRK E97G/P116A mutant (1 to 505 residues) at 1 uM using KKLRRTLSFAEPG as substrate measured after 40 mins in presence of [gamma33P]ATP by scintillation counting method relative to control
How it was run: (§4)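 Percent inhibition of kinase activity at a single compound concentration, measured by the outsourced Eurofins KinaseProfiler panel. Values are the mean of two independent experiments.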

[19] = target: Tyrosine-protein kinase Srms (Homo sapiens) (UniProt Q9H3Y6); test: Inhibition of human SRMS at 1 uM by radiometric method relative to control; how it was run: as §4
[20] = target: Serine/threonine-protein kinase ULK2 (Homo sapiens) (UniProt Q8IYT8); test: Inhibition of human ULK2 (1 to 306 residues) using casein as substrate measured after 40 mins in presence of [gamma33P]ATP by scintillation counting method relative to control
Mus musculus = organism: Mus musculus; test: Inhibition of recombinant full-length mouse LYN N425D mutant at 1 uM using poly(Glu, Tyr) 4:1 as substrate measured after 40 mins in presence of [gamma33P]ATP by scintillation counting method relative to control
[21] = target: Mitogen-activated protein kinase 1 (Homo sapiens) (UniProt P28482); test: Inhibition of recombinant full-length human MAPK2 at 1 uM using MBP as substrate measured after 40 mins in presence of [gamma33P]ATP by scintillation counting method relative to control
[22] = target: Phosphatidylinositol 3-kinase C2 domain-containing subunit gamma (Homo sapiens) (UniProt O75747); test: Inhibition of recombinant human PI3KC2gamma (468 to 1203 residues) at 1 uM using phosphatidylinositol as substrate measured after 40 mins by HTRF assay relative to control

Homeodomain-interacting protein kinase 3 (Homo sapiens), sequence (Q9H422 whole entry, looked up, the tested form may be a part): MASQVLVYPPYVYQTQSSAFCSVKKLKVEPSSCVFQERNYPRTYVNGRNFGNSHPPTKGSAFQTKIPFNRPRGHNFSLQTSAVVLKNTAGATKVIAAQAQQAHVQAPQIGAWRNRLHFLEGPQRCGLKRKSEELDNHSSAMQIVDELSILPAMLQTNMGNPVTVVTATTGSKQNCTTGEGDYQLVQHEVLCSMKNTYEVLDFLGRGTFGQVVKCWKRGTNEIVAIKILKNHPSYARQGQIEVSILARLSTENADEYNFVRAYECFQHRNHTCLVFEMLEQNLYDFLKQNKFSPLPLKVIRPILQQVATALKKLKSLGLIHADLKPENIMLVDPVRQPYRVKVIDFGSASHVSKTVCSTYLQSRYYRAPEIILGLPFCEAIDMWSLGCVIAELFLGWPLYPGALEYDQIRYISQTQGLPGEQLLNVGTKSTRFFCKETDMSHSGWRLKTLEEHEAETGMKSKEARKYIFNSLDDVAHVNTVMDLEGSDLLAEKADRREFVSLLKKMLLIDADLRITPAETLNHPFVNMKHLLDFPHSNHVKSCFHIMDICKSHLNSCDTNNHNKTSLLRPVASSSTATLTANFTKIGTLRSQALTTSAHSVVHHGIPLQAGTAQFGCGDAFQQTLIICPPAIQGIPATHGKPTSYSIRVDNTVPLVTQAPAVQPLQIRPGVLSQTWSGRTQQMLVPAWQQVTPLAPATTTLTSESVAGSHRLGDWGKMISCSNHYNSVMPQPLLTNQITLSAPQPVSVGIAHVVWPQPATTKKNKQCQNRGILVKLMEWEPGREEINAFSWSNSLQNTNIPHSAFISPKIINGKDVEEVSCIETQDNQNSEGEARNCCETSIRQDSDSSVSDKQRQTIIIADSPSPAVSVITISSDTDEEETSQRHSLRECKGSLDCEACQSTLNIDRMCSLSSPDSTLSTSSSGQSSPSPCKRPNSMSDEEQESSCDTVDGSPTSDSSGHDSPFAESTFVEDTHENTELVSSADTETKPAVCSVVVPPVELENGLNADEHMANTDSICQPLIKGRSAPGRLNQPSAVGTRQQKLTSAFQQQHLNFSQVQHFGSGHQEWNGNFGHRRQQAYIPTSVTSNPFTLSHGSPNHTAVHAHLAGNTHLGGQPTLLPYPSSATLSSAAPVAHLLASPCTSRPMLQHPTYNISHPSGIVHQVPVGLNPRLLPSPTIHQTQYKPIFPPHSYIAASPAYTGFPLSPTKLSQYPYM
Calcium/calmodulin-dependent protein kinase type II subunit gamma (Homo sapiens), sequence (Q13555 whole entry, the tested form may be a part): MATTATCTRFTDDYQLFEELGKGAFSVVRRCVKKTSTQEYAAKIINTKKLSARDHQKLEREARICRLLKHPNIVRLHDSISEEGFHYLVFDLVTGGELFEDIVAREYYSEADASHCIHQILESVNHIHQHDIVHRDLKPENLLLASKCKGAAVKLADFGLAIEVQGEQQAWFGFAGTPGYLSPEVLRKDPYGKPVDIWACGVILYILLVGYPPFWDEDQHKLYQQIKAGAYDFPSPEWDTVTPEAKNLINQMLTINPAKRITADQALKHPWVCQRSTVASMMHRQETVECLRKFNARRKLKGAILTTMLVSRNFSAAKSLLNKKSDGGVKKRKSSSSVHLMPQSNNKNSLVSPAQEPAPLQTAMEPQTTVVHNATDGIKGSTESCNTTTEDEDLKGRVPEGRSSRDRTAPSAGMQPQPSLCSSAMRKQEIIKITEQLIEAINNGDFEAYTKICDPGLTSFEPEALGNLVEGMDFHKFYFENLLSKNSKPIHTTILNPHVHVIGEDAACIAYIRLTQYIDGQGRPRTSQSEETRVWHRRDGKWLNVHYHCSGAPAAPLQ
Mitogen-activated protein kinase 1 (Homo sapiens), sequence (P28482 whole entry, the tested form may be a part): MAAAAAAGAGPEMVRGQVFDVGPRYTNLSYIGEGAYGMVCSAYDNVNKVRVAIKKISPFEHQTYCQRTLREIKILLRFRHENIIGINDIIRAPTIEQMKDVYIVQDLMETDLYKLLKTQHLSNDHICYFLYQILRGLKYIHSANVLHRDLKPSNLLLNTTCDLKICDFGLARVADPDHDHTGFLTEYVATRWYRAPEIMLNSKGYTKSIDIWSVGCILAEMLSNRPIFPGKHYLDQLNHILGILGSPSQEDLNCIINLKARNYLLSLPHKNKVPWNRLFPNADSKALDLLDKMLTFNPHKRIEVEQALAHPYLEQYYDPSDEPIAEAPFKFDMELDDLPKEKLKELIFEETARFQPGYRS
Platelet-derived growth factor receptor alpha (Homo sapiens), sequence (P16234 whole entry): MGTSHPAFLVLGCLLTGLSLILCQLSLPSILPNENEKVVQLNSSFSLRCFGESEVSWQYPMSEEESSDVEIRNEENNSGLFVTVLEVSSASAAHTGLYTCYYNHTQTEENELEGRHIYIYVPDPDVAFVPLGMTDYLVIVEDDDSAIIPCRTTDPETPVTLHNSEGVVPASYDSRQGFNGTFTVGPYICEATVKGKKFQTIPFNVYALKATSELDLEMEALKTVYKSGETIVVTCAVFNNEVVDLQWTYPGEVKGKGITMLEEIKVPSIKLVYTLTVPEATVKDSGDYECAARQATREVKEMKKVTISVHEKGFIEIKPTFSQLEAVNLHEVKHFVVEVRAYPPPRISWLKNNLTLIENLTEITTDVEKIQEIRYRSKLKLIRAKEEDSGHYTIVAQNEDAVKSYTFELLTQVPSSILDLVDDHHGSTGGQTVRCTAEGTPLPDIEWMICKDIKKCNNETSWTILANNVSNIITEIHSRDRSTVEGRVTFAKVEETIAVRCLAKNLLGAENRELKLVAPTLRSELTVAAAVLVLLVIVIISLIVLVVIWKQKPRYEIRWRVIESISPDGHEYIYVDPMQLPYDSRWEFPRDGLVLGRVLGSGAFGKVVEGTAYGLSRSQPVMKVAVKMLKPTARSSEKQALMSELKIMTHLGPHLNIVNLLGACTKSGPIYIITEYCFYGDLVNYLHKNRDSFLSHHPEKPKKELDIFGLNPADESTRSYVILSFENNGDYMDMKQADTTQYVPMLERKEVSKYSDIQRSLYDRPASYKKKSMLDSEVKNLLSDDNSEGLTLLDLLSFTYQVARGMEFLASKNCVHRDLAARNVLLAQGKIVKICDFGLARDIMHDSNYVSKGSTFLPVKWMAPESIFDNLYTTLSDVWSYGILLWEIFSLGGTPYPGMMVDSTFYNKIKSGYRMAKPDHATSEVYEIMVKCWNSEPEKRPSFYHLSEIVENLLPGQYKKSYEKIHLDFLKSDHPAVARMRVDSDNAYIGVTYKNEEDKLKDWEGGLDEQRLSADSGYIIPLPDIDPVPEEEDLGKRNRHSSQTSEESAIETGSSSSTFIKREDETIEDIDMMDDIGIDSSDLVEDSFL
Serine/threonine-protein kinase ULK2 (Homo sapiens), sequence (Q8IYT8 whole entry, the tested form may be a part): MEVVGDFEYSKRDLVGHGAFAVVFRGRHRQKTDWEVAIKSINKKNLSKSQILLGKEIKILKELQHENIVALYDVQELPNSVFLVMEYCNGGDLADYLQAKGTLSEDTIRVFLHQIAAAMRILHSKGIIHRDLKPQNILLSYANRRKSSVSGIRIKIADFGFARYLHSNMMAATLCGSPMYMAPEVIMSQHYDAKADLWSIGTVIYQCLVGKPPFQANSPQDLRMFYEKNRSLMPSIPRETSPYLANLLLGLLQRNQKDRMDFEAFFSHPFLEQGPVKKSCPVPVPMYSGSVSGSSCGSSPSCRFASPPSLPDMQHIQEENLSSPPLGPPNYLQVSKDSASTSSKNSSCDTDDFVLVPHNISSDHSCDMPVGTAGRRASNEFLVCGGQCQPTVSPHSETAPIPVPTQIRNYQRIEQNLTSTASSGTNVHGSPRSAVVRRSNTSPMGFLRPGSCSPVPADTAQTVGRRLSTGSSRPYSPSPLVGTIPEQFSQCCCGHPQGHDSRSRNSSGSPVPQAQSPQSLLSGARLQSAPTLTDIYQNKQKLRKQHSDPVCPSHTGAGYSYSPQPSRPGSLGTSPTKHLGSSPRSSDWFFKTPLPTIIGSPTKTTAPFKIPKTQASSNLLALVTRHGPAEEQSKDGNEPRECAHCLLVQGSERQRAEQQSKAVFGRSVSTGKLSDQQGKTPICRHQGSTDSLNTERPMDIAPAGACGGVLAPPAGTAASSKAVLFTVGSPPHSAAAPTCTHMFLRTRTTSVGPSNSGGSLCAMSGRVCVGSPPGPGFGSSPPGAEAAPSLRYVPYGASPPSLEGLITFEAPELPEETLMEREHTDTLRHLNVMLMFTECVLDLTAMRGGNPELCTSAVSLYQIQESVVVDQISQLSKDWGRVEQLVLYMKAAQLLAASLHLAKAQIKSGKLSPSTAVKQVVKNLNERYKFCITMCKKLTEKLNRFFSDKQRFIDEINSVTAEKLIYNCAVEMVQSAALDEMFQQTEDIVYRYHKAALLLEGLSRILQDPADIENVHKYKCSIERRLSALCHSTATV
Tyrosine-protein kinase Srms (Homo sapiens), sequence (Q9H3Y6 whole entry, the tested form may be a part): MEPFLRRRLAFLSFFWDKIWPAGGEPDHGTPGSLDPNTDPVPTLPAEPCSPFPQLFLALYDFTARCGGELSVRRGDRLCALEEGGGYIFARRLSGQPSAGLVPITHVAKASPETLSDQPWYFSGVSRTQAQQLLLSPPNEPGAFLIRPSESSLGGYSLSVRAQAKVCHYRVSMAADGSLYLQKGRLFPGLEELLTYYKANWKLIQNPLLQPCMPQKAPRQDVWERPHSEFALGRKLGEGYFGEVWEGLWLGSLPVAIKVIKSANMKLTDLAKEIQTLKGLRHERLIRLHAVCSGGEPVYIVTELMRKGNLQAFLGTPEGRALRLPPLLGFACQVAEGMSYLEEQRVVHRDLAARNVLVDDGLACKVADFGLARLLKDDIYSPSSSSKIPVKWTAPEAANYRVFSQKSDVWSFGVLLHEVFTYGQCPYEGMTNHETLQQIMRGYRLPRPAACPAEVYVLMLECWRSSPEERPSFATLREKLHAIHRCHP

## CN(C)C(=O)c1cc2cnc(Nc3ccc(NC(=O)CCCCCCCN=C=S)cc3)nc2n1C1CCCC1
A549 [1]
  IC50: 450 nM
HCC827
  IC50: 1070 nM
A549 [2]
  Activity: 7.76%
A549 [3]
  Activity: 14.5%
NCI-H1299 [4]
  Activity: 4.51%
A549 [5]
  Activity: Active
A549 [6]
  Activity: inactive
NCI-H1299 [7]
  Activity: Active
A549 [8]
  inhibition: Dose-dependent effect
NCI-H1299 [9]
  Activity: Active
Homo sapiens
  inhibition: 14%
[10]
  inhibition: 65%
[11]
  inhibition: -1%
[12]
  inhibition: 53%
[13]
  inhibition: 7%
[14]
  inhibition: 11%
[15]
  inhibition: 46%
[16]
  inhibition: 11%
[17]
  inhibition: 26%
[18]
  inhibition: 7%
[19]
  inhibition: 34%
[20]
  inhibition: -7%
Mus musculus
  inhibition: 36%
[21]
  inhibition: 7%
[22]
  inhibition: 3%
